Results reported in ChEMBL document CHEMBL1629563, “Pharmacokinetic and safety evaluation of BILR 355, a second-generation nonnucleoside reverse transcriptase inhibitor, in healthy volunteers” (Antimicrob Agents Chemother, 2008).

Assays:
Homo sapiens [1] = assay: Toxicity in healthy human assessed as occurrence of increase in alanine aminotransferase level at 1 mg, po administered as single dose relative to control; format: organism-based; settings: in vivo
Homo sapiens [2] = assay: Toxicity in healthy human assessed as occurrence of maculopapular rash at 5 mg, po administered as single dose relative to control; format: organism-based; settings: in vivo
Homo sapiens [3] = assay: Toxicity in healthy human assessed as occurrence of frequent bowel movements at 5 mg, po administered as single dose relative to control; format: organism-based; settings: in vivo
[4] = Half life in healthy human at 50 mg, po administered as single dose coadministered with 100 mg of ritonavir; format: ADME, organism-based; settings: in vivo
[5] = Half life in healthy human at 62.5 mg, po administered as single dose coadministered with 100 mg of ritonavir; format: ADME, organism-based; settings: in vivo
[6] = Half life in healthy human at 75 mg, po administered as single dose coadministered with 100 mg of ritonavir; format: ADME, organism-based; settings: in vivo
[7] = Half life in healthy human at 87.5 mg, po administered as single dose coadministered with 100 mg of ritonavir; format: ADME, organism-based; settings: in vivo
[8] = Mean residence time in healthy human at 12.5 mg, po administered as single dose coadministered with 100 mg of ritonavir; format: ADME, organism-based; settings: in vivo
[9] = Apparent volume of distribution in terminal phase in healthy human at 75 mg, po administered as single dose coadministered with 100 mg of ritonavir; format: ADME, organism-based; settings: in vivo, read-out: Vz/F
Summary of the method: (§1)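 Healthy male volunteers, fasted overnight, got one oral dose of BILR 355 in PEG solution with 200 ml water. Ritonavir 100 mg was given 10 h before and again with the dose. Plasma was sampled (EDTA) from predose to 144 h and assayed by validated LC-MS/MS. Cmax and Vz/F came from noncompartmental analysis. Vss/F = CL/F·(MRTp.o. − 1/Ka), with Ka from compartmental modelling.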

[10] = Apparent volume of distribution at steady state in healthy human at 5 mg, po administered as single dose coadministered with 100 mg of ritonavir; format: ADME, organism-based; settings: in vivo, read-out: Vss/F; summary of the method: as §1
[11] = Apparent volume of distribution at steady state in high fat fed healthy human at 50 mg, po administered as single dose coadministered with 100 mg of ritonavir; format: ADME, organism-based; settings: in vivo, read-out: Vss/F
Summary of the method: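 Fed cohort: healthy males ate an FDA-recipe high-fat breakfast (about 150/250/500-600 cal from protein/carbohydrate/fat) 30 min before a 50 mg oral dose of BILR 355 in PEG solution. Ritonavir 100 mg was given 10 h before and with the dose. Plasma was sampled over 144 h and assayed by LC-MS/MS. Noncompartmental analysis gave Cmax and Vz/F. Vss/F = CL/F·(MRTp.o. − 1/Ka).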

[12] = Renal clearance in high fat fed healthy human at 50 mg, po administered as single dose coadministered with 100 mg of ritonavir by high-pressure liquid chromatography-tandem mass spectrometry/mass spectrometry method; format: ADME, organism-based, Kidney; settings: in vivo, read-out: CL_renal (converted)
[13] = Drug excretion in healthy human urine assessed as unchanged drug at 12.5 mg, po administered as single dose coadministered with 100 mg of ritonavir by high-pressure liquid chromatography-tandem mass spectrometry/mass spectrometry method; format: ADME, organism-based; settings: read-out: Drug uptake
Summary of the method: (§2)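 Ritonavir 100 mg was given 10 h before and with one oral dose of BILR 355 in PEG solution. Urine was collected by weight as predose blank, then 0-6, 6-24 and 24-72 h, stored at −20°C and assayed by LC-MS/MS. fe = unchanged drug excreted (Ae) as a percentage of dose. Line 50: high-fat breakfast 30 min before dosing.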

[14] = Drug excretion in healthy human urine assessed as unchanged drug at 37.5 mg, po administered as single dose coadministered with 100 mg of ritonavir by high-pressure liquid chromatography-tandem mass spectrometry/mass spectrometry method; format: ADME, organism-based; settings: read-out: Drug uptake; summary of the method: as §2
[15] = Drug excretion in healthy human urine assessed as unchanged drug at 62.5 mg, po administered as single dose coadministered with 100 mg of ritonavir by high-pressure liquid chromatography-tandem mass spectrometry/mass spectrometry method; format: ADME, organism-based; settings: read-out: Drug uptake; summary of the method: as §2
[16] = Drug excretion in healthy human urine assessed as unchanged drug at 87.5 mg, po administered as single dose coadministered with 100 mg of ritonavir by high-pressure liquid chromatography-tandem mass spectrometry/mass spectrometry method; format: ADME, organism-based; settings: read-out: Drug uptake; summary of the method: as §2
Homo sapiens [17] = assay: Toxicity in high fat fed healthy human assessed as occurrence of aphthous stomatitis at 50 mg, po administered as single dose coadministered with 100 mg of ritonavir; format: organism-based; settings: in vivo
[18] = AUC (0 to infinity) in healthy human at 5 mg, po administered as single dose; format: ADME, organism-based; parameters: dose 5 mg, route oral, time infinity; settings: plasma
Summary of the method: (§3)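 Healthy male volunteers, six active plus two placebo per dose group, single oral dose in PEG solution with 200 ml water after overnight fast; breakfast 60 to 90 min post-dose. EDTA plasma sampled predose to 144 h. Assayed by validated LC-MS/MS after protein precipitation. Noncompartmental analysis, AUC by linear up/log down trapezoidal rule; Vss = CL/F·(MRTp.o. − 1/Ka).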

[19] = AUC (0 to infinity) in healthy human at 25 mg, po administered as single dose; format: ADME, organism-based; parameters: dose 25 mg, route oral, time infinity; settings: plasma; summary of the method: as §3
[20] = AUC (0 to last) in healthy human at 75 mg, po administered as single dose; format: ADME, organism-based; parameters: dose 75 mg, time 0 - last, route oral; settings: plasma; summary of the method: as §3
Homo sapiens [21] = assay: Toxicity in healthy human assessed as occurrence of abdominal pain at 25 mg, po administered as single dose relative to control; format: organism-based, Abdomen; settings: in vivo
Homo sapiens [22] = assay: Toxicity in healthy human assessed as occurrence of abdominal pain at 100 mg, po administered as single dose relative to control; format: organism-based, Abdomen; settings: in vivo
[23] = Renal clearance in healthy human at 5 mg, po administered as single dose by high-pressure liquid chromatography-tandem mass spectrometry/mass spectrometry method; format: ADME, organism-based, Kidney; settings: in vivo, read-out: CL_renal (converted)
[24] = Renal clearance in healthy human at 75 mg, po administered as single dose by high-pressure liquid chromatography-tandem mass spectrometry/mass spectrometry method; format: ADME, organism-based, Kidney; settings: in vivo, read-out: CL_renal (converted)
[25] = AUC (0 to last) in healthy human at 50 mg, po administered as single dose coadministered with 100 mg of ritonavir; format: ADME, organism-based; parameters: dose 50 mg, time 0 - last, route oral; settings: plasma
Summary of the method: (§4)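 Healthy male volunteers, fasted. Ritonavir 100 mg given 10 h before and again together with single oral BILR 355 in PEG solution. EDTA plasma sampled predose to 144 h. LC-MS/MS assay after protein precipitation. Noncompartmental analysis, AUC by linear up/log down trapezoidal rule; Vss = CL/F·(MRTp.o. − 1/Ka).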

[26] = AUC (0 to last) in healthy human at 62.5 mg, po administered as single dose coadministered with 100 mg of ritonavir; format: ADME, organism-based; parameters: dose 62.5 mg, time 0 - last, route oral; settings: plasma; summary of the method: as §4
[27] = Cmax in healthy human at 5 mg, po administered as single dose coadministered with 100 mg of ritonavir by high-pressure liquid chromatography-tandem mass spectrometry/mass spectrometry method; format: ADME, organism-based; parameters: dose 5 mg, route oral; settings: in vivo; summary of the method: as §1
[28] = Half life in healthy human at 5 mg, po administered as single dose coadministered with 100 mg of ritonavir; format: ADME, organism-based; settings: in vivo
[29] = Half life in healthy human at 37.5 mg, po administered as single dose coadministered with 100 mg of ritonavir; format: ADME, organism-based; settings: in vivo
Homo sapiens [30] = assay: Toxicity in healthy human assessed as occurrence of fatigue at 12.5 mg, po administered as single dose relative to control; format: organism-based; settings: in vivo
Homo sapiens [31] = assay: Toxicity in healthy human assessed as occurrence of fatigue at 75 mg, po administered as single dose relative to control; format: organism-based; settings: in vivo
Homo sapiens [32] = assay: Toxicity in healthy human assessed as occurrence of nausea at 50 mg, po administered as single dose relative to control; format: organism-based; settings: in vivo

Compound: CCN1c2ncc(CCOc3cc[n+]([O-])c4ccccc34)cc2C(=O)N(C)c2cccnc21 [BILR 355]
- Activity (Homo sapiens [1]): 0%
- Activity (Homo sapiens [2]): 0%
- Activity (Homo sapiens [3]): 0%
- half-life [4]: 11.5 h
- half-life [5]: 9.73 h
- half-life [6]: 11.9 h
- half-life [7]: 9.61 h
- MRT [8]: 24.8 h
- Vd/F [9]: 108 L
- Vd/F [10]: 166 L
- Vd/F [11]: 81.4 L
- CL renal [12]: 4.98 mL/min
- dose excreted [13]: 6.37%
- dose excreted [14]: 4.58%
- dose excreted [15]: 5.05%
- dose excreted [16]: 5.96%
- Activity (Homo sapiens [17]): 0%
- AUC(0-inf) [18]: 36.3 ng·h/mL
- AUC(0-inf) [19]: 142 ng·h/mL
- AUC(0-t) [20]: 763 ng·h/mL
- Activity (Homo sapiens [21]): 16.7%
- Activity (Homo sapiens [22]): 0%
- CL renal [23]: 4.52 mL/min
- CL renal [24]: 10.2 mL/min
- AUC(0-t) [25]: 6540 ng·h/mL
- AUC(0-t) [26]: 7480 ng·h/mL
- Cmax [27]: 25.3 ng/mL
- half-life [28]: 14.7 h
- half-life [29]: 11 h
- Activity (Homo sapiens [30]): 20%
- Activity (Homo sapiens [31]): 16.7%
- Activity (Homo sapiens [32]): 0%
